Reference: ChEMBL document CHEMBL4364256, “Design, synthesis and biological evaluation of antimicrobial diarylimine and -amine compounds targeting the interaction between the bacterial NusB and NusE proteins” (Eur J Med Chem, 2019)
≈ marks a conversion by molar mass, not a printed value. Calls of active or inactive are those of the source.

Experiments:
Bacillus subtilis = assay: Inhibition of N-terminal LgBiT-fused Bacillus subtilis NusB expressed in Escherichia coli BL21(DE3)pLysS interaction with C- terminal SmBiT-fused Bacillus subtilis NusE expressed in Escherichia coli BL21(DE3)pLysS at 100 uM preincubated for 10 mins followed by NusE addition and measured after 10 mins by nano-glo luciferase assay relative to control
How it was run: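 NusB and NusE were mixed 1:1 at 1 µM in PBS, with compound at 100 µM. The read-out was percent inhibition of the NusB-NusE interaction.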

Streptococcus pneumoniae = assay: Antimicrobial activity against Streptococcus pneumoniae ATCC 49619 incubated for 20 hrs by microdilution method; format: functional
How it was run: (§1)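 Broth microdilution MIC testing done following CLSI guidelines.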

Pseudomonas aeruginosa = assay: Antimicrobial activity against Pseudomonas aeruginosa ATCC 27853 incubated for 20 hrs by microdilution method; format: functional; how it was run: as §1
Staphylococcus aureus [1] = assay: Antimicrobial activity against CA-methicillin-resistant Staphylococcus aureus W4 ST338 incubated for 20 hrs by microdilution method; format: functional
How it was run: (§2)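 MIC determined by microdilution following Clinical & Laboratory Standards Institute (CLSI) guidelines, read in µg/mL, against a panel of hospital- and community-acquired MRSA strains.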

[2] = Apparent permeability across apical to basolateral side in human Caco2 cells by LC-MS/MS analysis; format: ADME, cell-based; conditions: Caco-2
Staphylococcus aureus [3] = assay: Antimicrobial activity against Staphylococcus aureus ST22 11B086169 incubated for 20 hrs by microdilution method; format: functional; how it was run: as §2
Staphylococcus aureus [4] = assay: Bacteriostatic activity against Staphylococcus aureus ATCC 25923 at 1/4 to 1 times MIC preincubated for up to 24 hrs followed by replating on agar plate and measured after overnight incubation by time-kill assay; format: functional, organism-based
Staphylococcus aureus [5] = assay: Antimicrobial activity against CA-methicillin-resistant Staphylococcus aureus W48 ST217 incubated for 20 hrs by microdilution method; conditions: W48 ST217, 20 h
[6] = system: Enterococcus casseliflavus; assay: Antimicrobial activity against Enterococcus casseliflavus ATCC 25788 incubated for 20 hrs by microdilution method; format: functional; how it was run: as §1
[7] = microbe, parasite or virus in culture; conditions: Enterobacter cloacae, ATCC 13047, 20 h
Staphylococcus aureus [8] = assay: Antimicrobial activity against Staphylococcus aureus HA W235 ST5 incubated for 20 hrs by microdilution method; format: functional; how it was run: as §2
[9] = Cytotoxicity against human HaCaT cells assessed as reduction in cell viability after 48 to 72 hrs by MTT assay; format: cell-based
Staphylococcus aureus [10] = assay: Antimicrobial activity against Staphylococcus aureus USA300/ST8 incubated for 20 hrs by microdilution method; conditions: USA300 ST8, 20 h
Staphylococcus aureus [11] = assay: Antimicrobial activity against Staphylococcus aureus ST239 incubated for 20 hrs by microdilution method; format: functional; how it was run: as §2
[12] = system: Staphylococcus epidermidis; assay: Antimicrobial activity against Staphylococcus epidermidis ATCC 12228 incubated for 20 hrs by microdilution method; format: functional; how it was run: as §1
Acinetobacter baumannii = assay: Antimicrobial activity against Acinetobacter baumannii ATCC 19606 incubated for 20 hrs by microdilution method; format: functional; how it was run: as §1
Staphylococcus aureus [13] = assay: Antimicrobial activity against CA-methicillin-resistant Staphylococcus aureus W47 ST30 incubated for 20 hrs by microdilution method; format: functional; how it was run: as §2
[14] = (§3) Antimicrobial activity against Staphylococcus saprophyticus ATCC 15305 incubated for 20 hrs by microdilution method; format: functional, Staphylococcus saprophyticus subsp. saprophyticus; conditions: ATCC 15305, 20 h; how it was run: as §1
Streptococcus agalactiae = assay: Antimicrobial activity against Streptococcus agalactiae ATCC 12386 incubated for 20 hrs by microdilution method; format: functional; how it was run: as §1
Staphylococcus aureus [15] = assay: Antimicrobial activity against Staphylococcus aureus ATCC BAA44 incubated for 20 hrs by microdilution method; format: functional; how it was run: as §2
Staphylococcus aureus [16] = assay: Bactericidal activity against Staphylococcus aureus ATCC 25923 at 4 times MIC preincubated for up to 24 hrs followed by replating on agar plate and measured after overnight incubation by time-kill; format: functional, organism-based
Staphylococcus aureus [17] = assay: Antimicrobial activity against CA-methicillin-resistant Staphylococcus aureus W45 ST59 incubated for 20 hrs by microdilution method; conditions: W45 ST59, 20 h
Streptococcus pyogenes = assay: Antimicrobial activity against Streptococcus pyogenes ATCC 19615 incubated for 20 hrs by microdilution method; format: functional; how it was run: as §1
Staphylococcus aureus [18] = assay: Antimicrobial activity against CA-methicillin-resistant Staphylococcus aureus W46 ST59 incubated for 20 hrs by microdilution method; conditions: W46 ST59, 20 h
[19] = Therapeutic index, ratio of CC50 for human A549 cells to 1/2 times MIC for Staphylococcus aureus ATCC 25923; format: toxicity; conditions: read-out: TI
Staphylococcus aureus [20] = assay: Antimicrobial activity against Staphylococcus aureus ATCC BAA43 incubated for 20 hrs by microdilution method; format: functional; how it was run: as §2
Erythrocyte = assay: Hemolytic activity against human erythrocytes at 0.1 to 10 ug/ml incubated for 45 mins; format: ADME, cell-based; conditions: 0.75 h
How it was run: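 Hemolysis was tested on human blood cells with compound at 0.1, 1 and 10 µg/mL, judged against a nonhemolytic cut-off value.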

Staphylococcus aureus [21] = assay: microbe, parasite or virus in culture; conditions: ATCC 29213, 20 h
Staphylococcus aureus [22] = assay: Antimicrobial activity against Staphylococcus aureus HA W231 ST45 incubated for 20 hrs by microdilution method; format: functional; how it was run: as §2
Enterococcus faecium = assay: Antimicrobial activity against Enterococcus faecium ATCC 19433 incubated for 20 hrs by microdilution method; format: functional; how it was run: as §1
[23] = Therapeutic index, ratio of CC50 for human HaCaT cells to 1/2 times MIC for Staphylococcus aureus ATCC 25923; format: toxicity; conditions: read-out: TI
Staphylococcus aureus [24] = assay: microbe, parasite or virus in culture; conditions: ATCC 25923, 20 h
[25] = Cytotoxicity against human A549 cells assessed as reduction in cell viability after 48 to 72 hrs by MTT assay; format: cell-based
Staphylococcus aureus [26] = assay: Growth inhibition of Staphylococcus aureus ATCC 25923 at 1/4 times MIC preincubated for 24 hrs followed by replating on agar plate and measured after overnight incubation by time-kill assay; format: functional, organism-based
Staphylococcus aureus [27] = assay: Bacteriostatic activity against Staphylococcus aureus ATCC 25923 at 1 to 4 times MIC preincubated for up to 24 hrs followed by replating on agar plate measured after overnight incubation by time-kill assay; format: functional, organism-based
[28] = system: Staphylococcus saprophyticus subsp. saprophyticus; assay: as §3; format: functional; how it was run: as §1
[29] = ATCC 19606 = CIP 70.34 = JCM 6841, 20 h

Molecule	inhibition (Bacillus subtilis) [%]	MIC (Streptococcus pneumoniae; ATCC 49619, 20 h) [µg/mL]	MIC (Pseudomonas aeruginosa; ATCC 27853, 20 h) [µg/mL]	MIC (Staphylococcus aureus [1]; W4 ST338, 20 h) [µg/mL]	Papp A→B [2] [×10⁻⁶ cm/s]	MIC (Staphylococcus aureus [3]; ST22 11B086169, 20 h) [µg/mL]	MIC (Staphylococcus aureus [5]) [µg/mL]	MIC ([6]; ATCC 25788, 20 h) [µg/mL]	MIC [7] [µg/mL]	MIC (Staphylococcus aureus [8]; HA W235 ST5, 20 h) [µg/mL]	MIC (Staphylococcus aureus [10]) [µg/mL]	MIC (Staphylococcus aureus [11]; CN79, 20 h) [µg/mL]	MIC ([12]; ATCC 12228, 20 h) [µg/mL]	MIC (Acinetobacter baumannii; [29]) [µg/mL]	MIC (Staphylococcus aureus [13]; W47 ST30, 20 h) [µg/mL]	MIC [14] [µg/mL]	MIC (Streptococcus agalactiae; ATCC 12386, 20 h) [µg/mL]	MIC (Staphylococcus aureus [21]) [µg/mL]	MIC (Enterococcus faecium; ATCC 19433, 20 h) [µg/mL]	MIC (Staphylococcus aureus [24]) [µg/mL]	other results
O=[N+]([O-])c1ccc(O)c(CNc2ccccc2Cl)c1	31	8 (≈ 28.7 µM)	> 256	4 (≈ 14.4 µM)	16.1	4 (≈ 14.4 µM)	4 (≈ 14.4 µM)	32 (≈ 115 µM)	256 (≈ 919 µM)	4 (≈ 14.4 µM)	4 (≈ 14.4 µM)	8 (≈ 28.7 µM)	8 (≈ 28.7 µM)	128 (≈ 459 µM)	4 (≈ 14.4 µM)	8 (≈ 28.7 µM)	32 (≈ 115 µM)	2 (≈ 7.18 µM)	32 (≈ 115 µM)	2 (≈ 7.18 µM)	Activity (Staphylococcus aureus [4]): Active; CC50 [9]: 20.1 µM; MIC (Staphylococcus aureus [15]; ATCC BAA44, 20 h): 8 µg/mL (≈ 28.7 µM); Activity (Staphylococcus aureus [16]): Active; MIC (Staphylococcus aureus [17]): 8 µg/mL (≈ 28.7 µM); MIC (Streptococcus pyogenes; ATCC 19615, 20 h): 16 µg/mL (≈ 57.4 µM); MIC (Staphylococcus aureus [18]): 4 µg/mL (≈ 14.4 µM); selectivity ratio [19]: 6; MIC (Staphylococcus aureus [20]; ATCC BAA43, 20 h): 2 µg/mL (≈ 7.18 µM); Activity (Erythrocyte): Non-Toxic; MIC (Staphylococcus aureus [22]; HA W231 ST45, 20 h): 4 µg/mL (≈ 14.4 µM); selectivity ratio [23]: 6; CC50 [25]: 22.5 µM
O=[N+]([O-])c1ccc(O)c(CNc2cccc(Cl)c2)c1	34.9	8 (≈ 28.7 µM)	> 256	8 (≈ 28.7 µM)	14.9	4 (≈ 14.4 µM)	8 (≈ 28.7 µM)	32 (≈ 115 µM)	256 (≈ 919 µM)	8 (≈ 28.7 µM)	8 (≈ 28.7 µM)	16 (≈ 57.4 µM)	8 (≈ 28.7 µM)	128 (≈ 459 µM)	8 (≈ 28.7 µM)	16 (≈ 57.4 µM)	32 (≈ 115 µM)	4 (≈ 14.4 µM)	32 (≈ 115 µM)	4 (≈ 14.4 µM)	MIC (Staphylococcus aureus [15]; ATCC BAA44, 20 h): 8 µg/mL (≈ 28.7 µM); MIC (Staphylococcus aureus [17]): 8 µg/mL (≈ 28.7 µM); MIC (Streptococcus pyogenes; ATCC 19615, 20 h): 16 µg/mL (≈ 57.4 µM); MIC (Staphylococcus aureus [18]): 8 µg/mL (≈ 28.7 µM); MIC (Staphylococcus aureus [20]; ATCC BAA43, 20 h): 4 µg/mL (≈ 14.4 µM); Activity (Erythrocyte): Non-Toxic; MIC (Staphylococcus aureus [22]; HA W231 ST45, 20 h): 8 µg/mL (≈ 28.7 µM)
C#Cc1cccc(/N=C/c2cc([N+](=O)[O-])ccc2O)c1	85.3	16 (≈ 60.1 µM)	> 256	–	–	–	–	–	> 256	–	–	–	–	64 (≈ 240 µM)	–	–	–	16 (≈ 60.1 µM)	> 256	8 (≈ 30 µM)	growth inhibition (GI) (Staphylococcus aureus [26]): Active; Activity (Staphylococcus aureus [27]): Active
GENTAMICIN	–	–	–	–	–	–	–	–	–	–	–	–	–	–	–	–	–	–	–	–	MIC (Streptococcus pneumoniae): 32 µg/mL; MIC (Pseudomonas aeruginosa): 2 µg/mL; MIC (Staphylococcus aureus [1]): 0.25 µg/mL; MIC (Staphylococcus aureus [3]): 0.25 µg/mL; MIC [6]: 4 µg/mL; MIC (Staphylococcus aureus [8]): > 256 µg/mL; MIC (Staphylococcus aureus [11]; CN79): > 256 µg/mL; MIC [12]: 0.125 µg/mL; MIC (Acinetobacter baumannii; ATCC 19606 = CIP 70.34 = JCM 6841): 32 µg/mL; MIC (Staphylococcus aureus [13]): 0.25 µg/mL; MIC [28]: 0.0625 µg/mL; MIC (Streptococcus agalactiae): 32 µg/mL; MIC (Staphylococcus aureus [15]): > 256 µg/mL; MIC (Streptococcus pyogenes): 8 µg/mL; MIC (Staphylococcus aureus [20]): > 256 µg/mL; MIC (Staphylococcus aureus [22]): 16 µg/mL; MIC (Enterococcus faecium): 16 µg/mL
